According to ChEMBL document CHEMBL1132220 (J Med Chem, 1999):

Tests used:
[1] = target: Somatostatin receptor type 5 (Homo sapiens, UniProt P35346); assay: The compound was tested for binding affinity against human Somatostatin receptor type 5
Summary of the method: (§1)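 Membranes from CHO-K1 cells transfected with the cloned human receptor. Terminated by filtration on PEI-soaked GF/C filters. Nonspecific binding defined with 1.0 μM SRIF. Mean ± SEM; single values are from one experiment.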

[2] = target: Somatostatin receptor type 2 (Homo sapiens, UniProt P30874); assay: The compound was tested for binding affinity against human Somatostatin receptor type 2
Sequence of Somatostatin receptor type 2 (P30874 whole entry): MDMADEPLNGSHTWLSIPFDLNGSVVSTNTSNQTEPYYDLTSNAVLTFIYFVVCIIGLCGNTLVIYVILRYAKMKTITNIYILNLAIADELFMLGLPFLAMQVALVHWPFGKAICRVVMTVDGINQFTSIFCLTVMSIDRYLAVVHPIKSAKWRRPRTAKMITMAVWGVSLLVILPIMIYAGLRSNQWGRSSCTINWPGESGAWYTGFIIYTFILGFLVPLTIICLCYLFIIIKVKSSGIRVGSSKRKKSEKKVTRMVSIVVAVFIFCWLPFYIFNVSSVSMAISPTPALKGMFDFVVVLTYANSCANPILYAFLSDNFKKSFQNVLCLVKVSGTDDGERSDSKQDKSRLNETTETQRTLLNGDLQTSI
Summary of the method: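 Membranes from CHO-K1 cells transfected with the cloned human sst2. Incubated 30 min at 37 °C with 0.05 nM [125I]MK-678 in HEPES pH 7.4 with BSA, MgCl2, Trasylol, bacitracin and PMSF. Filtration on PEI-soaked GF/C filters. Nonspecific binding defined with 1.0 μM SRIF. Mean ± SEM; single values are from one experiment.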

[3] = target: Somatostatin receptor type 1 (Homo sapiens, UniProt P30872); assay: The compound was tested for binding affinity against human Somatostatin receptor type 1; summary of the method: as §1
Sequence of Somatostatin receptor type 1 (P30872 whole entry): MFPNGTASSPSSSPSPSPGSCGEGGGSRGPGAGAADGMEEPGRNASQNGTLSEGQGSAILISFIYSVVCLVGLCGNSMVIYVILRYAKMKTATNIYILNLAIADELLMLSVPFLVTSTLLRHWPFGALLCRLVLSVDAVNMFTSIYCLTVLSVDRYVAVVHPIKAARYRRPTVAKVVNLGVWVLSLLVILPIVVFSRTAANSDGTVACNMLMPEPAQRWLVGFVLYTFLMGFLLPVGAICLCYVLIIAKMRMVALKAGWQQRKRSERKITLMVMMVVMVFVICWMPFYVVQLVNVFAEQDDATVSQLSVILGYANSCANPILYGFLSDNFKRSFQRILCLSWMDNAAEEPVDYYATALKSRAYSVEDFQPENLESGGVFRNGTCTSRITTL

[4] = target: Somatostatin receptor type 4 (Homo sapiens, UniProt P31391); assay: The compound was tested for binding affinity against human Somatostatin receptor type 4
Sequence of Somatostatin receptor type 4 (P31391 whole entry): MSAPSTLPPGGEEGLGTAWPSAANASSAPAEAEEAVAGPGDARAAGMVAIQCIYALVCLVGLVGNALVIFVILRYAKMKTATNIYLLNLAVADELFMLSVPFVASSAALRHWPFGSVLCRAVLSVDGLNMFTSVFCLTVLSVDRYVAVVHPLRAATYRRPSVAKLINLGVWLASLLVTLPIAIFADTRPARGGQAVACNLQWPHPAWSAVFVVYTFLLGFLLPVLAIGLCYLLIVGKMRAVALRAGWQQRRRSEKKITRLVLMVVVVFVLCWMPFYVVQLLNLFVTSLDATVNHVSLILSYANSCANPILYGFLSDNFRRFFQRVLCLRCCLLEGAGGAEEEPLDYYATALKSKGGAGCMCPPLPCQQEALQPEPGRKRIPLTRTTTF
Summary of the method: (§2)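 CHO-K1 cells stably transfected (calcium phosphate) with cloned human sst3 or sst4. Membranes made in ice-cold 50 mM Tris-HCl, resuspended in 10 mM Tris-HCl, then incubated 30 min at 37 °C with 0.05 nM [125I]Tyr11-SRIF in HEPES pH 7.4 with BSA, MgCl2 and protease inhibitors. Filtered on GF/C; nonspecific binding with 1.0 µM SRIF. Mean ± SEM, or one experiment.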

[5] = target: Somatostatin receptor type 3 (Homo sapiens, UniProt P32745); assay: The compound was tested for binding affinity against human Somatostatin receptor type 3; summary of the method: as §2
Sequence of Somatostatin receptor type 3 (P32745 whole entry): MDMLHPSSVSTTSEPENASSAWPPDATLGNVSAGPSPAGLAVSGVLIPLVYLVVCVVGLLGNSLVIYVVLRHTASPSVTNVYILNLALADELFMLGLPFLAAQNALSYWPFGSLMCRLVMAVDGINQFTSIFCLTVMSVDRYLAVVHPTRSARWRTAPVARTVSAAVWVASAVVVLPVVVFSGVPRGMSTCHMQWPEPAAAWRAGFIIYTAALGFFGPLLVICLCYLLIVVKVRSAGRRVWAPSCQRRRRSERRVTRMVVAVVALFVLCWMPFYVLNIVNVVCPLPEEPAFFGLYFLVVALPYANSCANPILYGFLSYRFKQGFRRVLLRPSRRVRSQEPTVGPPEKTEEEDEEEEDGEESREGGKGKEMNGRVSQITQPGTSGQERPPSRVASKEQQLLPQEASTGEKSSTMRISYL

Sequence of Somatostatin receptor type 5 (P35346 whole entry): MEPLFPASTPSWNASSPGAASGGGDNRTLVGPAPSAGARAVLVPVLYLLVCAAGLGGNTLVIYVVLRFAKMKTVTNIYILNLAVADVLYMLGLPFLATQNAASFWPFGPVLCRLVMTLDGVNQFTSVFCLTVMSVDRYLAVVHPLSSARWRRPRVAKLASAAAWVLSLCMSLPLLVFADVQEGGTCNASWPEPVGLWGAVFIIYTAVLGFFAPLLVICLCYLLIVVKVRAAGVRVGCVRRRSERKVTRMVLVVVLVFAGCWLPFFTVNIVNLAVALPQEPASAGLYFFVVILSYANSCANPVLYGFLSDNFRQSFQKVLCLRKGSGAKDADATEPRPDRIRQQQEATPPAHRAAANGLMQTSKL

Compound	Ki [1]	Ki [2]	Ki [3]	Ki [4]	Ki [5]
CC(C)(C)[C@@H]1NC(=O)[C@H](CCCCN)NC(=O)[C@@H](Cc2c[nH]c3ccccc23)NC(=O)[C@H](Cc2cccnc2)NC(=O)[C@H](NC(=O)[C@H](N)Cc2ccc(Cl)cc2)CSSC[C@@H](C(=O)N[C@H](Cc2ccc(Cl)cc2)C(N)=O)NC1=O	153 nM	56 nM	> 1000 nM	2880 nM	1190 nM
CC(C)[C@@H]1NC(=O)[C@H](CCCCN)NC(=O)[C@@H](Cc2c[nH]c3ccccc23)NC(=O)[C@H](Cc2cccnc2)NC(=O)[C@H](NC(=O)[C@@H](N)Cc2ccc(I)cc2)CSSC[C@@H](C(=O)N[C@@H](Cc2ccc(I)cc2)C(N)=O)NC1=O	48 nM	32 nM	575 nM	436 nM	18 nM
CC(C)[C@@H]1NC(=O)[C@H](CCCCN)NC(=O)[C@@H](Cc2c[nH]c3ccccc23)NC(=O)[C@H](Cc2cccnc2)NC(=O)[C@H](NC(=O)[C@@H](N)Cc2ccc(F)cc2)CSSC[C@@H](C(=O)N[C@@H](Cc2ccc(F)cc2)C(N)=O)NC1=O	369 nM	20 nM	435 nM	> 1000 nM	120 nM
CC(C)[C@@H]1NC(=O)[C@H](CCCCN)NC(=O)[C@@H](Cc2c[nH]c3ccccc23)NC(=O)[C@H](Cc2cccnc2)NC(=O)[C@H](NC(=O)[C@@H](N)Cc2c(F)c(F)c(F)c(F)c2F)CSSC[C@@H](C(=O)N[C@@H](Cc2c(F)c(F)c(F)c(F)c2F)C(N)=O)NC1=O	960 nM	633 nM	525 nM	176 nM	111 nM
CC(C)[C@@H]1NC(=O)[C@H](CCCCN)NC(=O)[C@@H](Cc2c[nH]c3ccccc23)NC(=O)[C@H](Cc2ccccn2)NC(=O)[C@H](NC(=O)[C@@H](N)Cc2c(F)c(F)c(F)c(F)c2F)CSSC[C@@H](C(=O)N[C@@H](Cc2c(F)c(F)c(F)c(F)c2F)C(N)=O)NC1=O	918 nM	> 1000 nM	568 nM		170 nM
CC(C)[C@@H]1NC(=O)[C@H](CCCCN)NC(=O)[C@@H](Cc2c[nH]c3ccccc23)NC(=O)[C@H](Cc2cccnc2)NC(=O)[C@H](NC(=O)[C@@H](N)Cc2ccc(Br)cc2)CSSC[C@@H](C(=O)N[C@@H](Cc2ccc(Br)cc2)C(N)=O)NC1=O	66 nM	16 nM	374 nM	3310 nM	57 nM
CC(C)[C@@H]1NC(=O)[C@H](CCCCN)NC(=O)[C@@H](Cc2c[nH]c3ccccc23)NC(=O)[C@H](Cc2cccnc2)NC(=O)[C@H](NC(=O)[C@@H](N)Cc2ccc(Cl)cc2)CSSC[C@@H](C(=O)N[C@@H](Cc2ccc(Cl)cc2)C(N)=O)NC1=O	139 nM	32 nM	> 1000 nM	301 nM	51 nM
CC(C)[C@@H]1NC(=O)[C@H](CCCCN)NC(=O)[C@@H](Cc2c[nH]c3ccccc23)NC(=O)[C@H](Cc2ccc(O)cc2)NC(=O)[C@H](NC(=O)[C@@H]2Cc3ccccc3CN2)CSSC[C@@H](C(=O)N2Cc3ccccc3C[C@H]2C(N)=O)NC1=O	> 1000 nM	345 nM	1030 nM	> 1000 nM	802 nM
C[C@@H](O)[C@@H]1NC(=O)[C@H](CCCCN)NC(=O)[C@@H](Cc2c[nH]c3ccccc23)NC(=O)[C@H](Cc2ccccn2)NC(=O)C(NC(=O)[C@@H](N)Cc2ccc(Cl)cc2)CSSCC(C(=O)N[C@@H](Cc2ccc3ccccc3c2)C(N)=O)NC1=O (stereo in doubt)	204 nM	233 nM	1690 nM		108 nM
CC(C)(C)C[C@@H]1NC(=O)[C@H](CCCCN)NC(=O)[C@@H](Cc2c[nH]c3ccccc23)NC(=O)[C@H](Cc2cccnc2)NC(=O)C(NC(=O)[C@@H](N)Cc2ccc(Cl)cc2)CSSCC(C(=O)N[C@@H](Cc2ccc3ccccc3c2)C(N)=O)NC1=O (stereo in doubt)	110 nM	166 nM	238 nM		175 nM

Continued, values first:

Ki [1]	Ki [2]	Ki [3]	Ki [4]	Ki [5]	Compound
	19 nM	> 1000 nM	1640 nM	58 nM	CC(C)(C)[C@@H]1NC(=O)[C@H](CCCCN)NC(=O)[C@@H](Cc2c[nH]c3ccccc23)NC(=O)[C@H](Cc2cccnc2)NC(=O)[C@H](NC(=O)[C@@H](N)Cc2ccc(Cl)cc2)CSSC[C@@H](C(=O)N[C@@H](Cc2ccc(Cl)cc2)C(N)=O)NC1=O
689 nM	2230 nM	> 1000 nM	> 1000 nM	1350 nM	CC[C@H](C)[C@@H]1NC(=O)[C@H](CCCCN)NC(=O)[C@@H](Cc2c[nH]c3ccccc23)NC(=O)[C@H](Cc2ccc(O)cc2)NC(=O)[C@H](NC(=O)[C@@H](N)Cc2ccc(-c3ccccc3)cc2)CSSC[C@@H](C(=O)N[C@@H](Cc2ccc(-c3ccccc3)cc2)C(N)=O)NC1=O
304 nM	99 nM	> 1000 nM	> 1000 nM	103 nM	CC(C)[C@@H]1NC(=O)[C@H](CCCCN)NC(=O)[C@@H](Cc2c[nH]c3ccccc23)NC(=O)[C@H](Cc2cccnc2)NC(=O)[C@H](NC(=O)[C@@H](N)Cc2ccc(C#N)cc2)CSSC[C@@H](C(=O)N[C@@H](Cc2ccc(C#N)cc2)C(N)=O)NC1=O
376 nM	69 nM	1060 nM	> 1000 nM	166 nM	CC(C)[C@@H]1NC(=O)[C@H](CCCCN)NC(=O)[C@@H](Cc2c[nH]c3ccccc23)NC(=O)[C@H](Cc2cccnc2)NC(=O)[C@H](NC(=O)[C@@H](N)Cc2ccc3ccccc3c2)CSSC[C@@H](C(=O)N[C@@H](Cc2ccc(F)cc2)C(N)=O)NC1=O
748 nM	117 nM	82 nM	> 1000 nM	495 nM	CC(C)[C@@H]1NC(=O)[C@H](CCCCN)NC(=O)[C@@H](Cc2c[nH]c3ccccc23)NC(=O)[C@H](Cc2cccnc2)NC(=O)[C@H](NC(=O)[C@@H](N)Cc2cccc(F)c2)CSSC[C@@H](C(=O)N[C@@H](Cc2cccc(F)c2)C(N)=O)NC1=O
382 nM	163 nM	413 nM	1570 nM	192 nM	NCCCC[C@@H]1NC(=O)[C@@H](Cc2c[nH]c3ccccc23)NC(=O)[C@H](Cc2cccnc2)NC(=O)[C@H](NC(=O)[C@@H](N)Cc2ccc3ccccc3c2)CSSC[C@@H](C(=O)N[C@@H](Cc2ccc3ccccc3c2)C(N)=O)NC(=O)CNC1=O
968 nM	543 nM	415 nM	728 nM	243 nM	CC(C)C[C@@H]1NC(=O)[C@H](CCCCN)NC(=O)[C@@H](Cc2c[nH]c3ccccc23)NC(=O)[C@H](Cc2cccnc2)NC(=O)[C@H](NC(=O)[C@@H](N)Cc2ccc3ccccc3c2)CSSC[C@@H](C(=O)N[C@@H](Cc2ccc3ccccc3c2)C(N)=O)NC1=O
694 nM	106 nM	> 1000 nM	> 1000 nM	838 nM	CC(C)[C@@H]1NC(=O)[C@H](CCCCN)NC(=O)[C@@H](Cc2c[nH]c3ccccc23)NC(=O)[C@H](Cc2cccnc2)NC(=O)[C@H](NC(=O)[C@H](N)Cc2ccc(F)cc2)CSSC[C@@H](C(=O)N[C@H](Cc2ccc(F)cc2)C(N)=O)NC1=O
524 nM	81 nM	348 nM	> 1000 nM	171 nM	CC(C)[C@@H]1NC(=O)[C@H](CCCCN)NC(=O)[C@@H](Cc2c[nH]c3ccccc23)NC(=O)[C@H](Cc2cccnc2)NC(=O)[C@H](NC(=O)[C@@H](N)Cc2ccc3ccccc3c2)CSSC[C@@H](C(=O)N[C@@H](Cc2ccc3ccccc3c2)C(N)=O)NC1=O
287 nM	35 nM	484 nM	> 1000 nM	271 nM	CC(C)[C@@H]1NC(=O)[C@H](CCCCN)NC(=O)[C@@H](Cc2c[nH]c3ccccc23)NC(=O)[C@H](Cc2cccnc2)NC(=O)[C@H](NC(=O)[C@@H](N)Cc2ccc(F)cc2)CSSC[C@@H](C(=O)N[C@@H](Cc2ccc3ccccc3c2)C(N)=O)NC1=O
1580 nM	241 nM	186 nM	> 1000 nM	385 nM	CC(C)[C@@H]1NC(=O)[C@H](CCCCN)NC(=O)[C@@H](Cc2c[nH]c3ccccc23)NC(=O)[C@H](Cc2cccnc2)NC(=O)[C@H](NC(=O)[C@@H](N)Cc2ccccc2F)CSSC[C@@H](C(=O)N[C@@H](Cc2ccccc2F)C(N)=O)NC1=O
1380 nM	692 nM	34 nM		93 nM	CC(C)[C@@H]1NC(=O)[C@H](CCCCN)NC(=O)[C@@H](Cc2c[nH]c3ccccc23)NC(=O)[C@@H](Cc2ccccn2)NC(=O)[C@H](NC(=O)[C@@H](N)Cc2c(F)c(F)c(F)c(F)c2F)CSSC[C@@H](C(=O)N[C@@H](Cc2c(F)c(F)c(F)c(F)c2F)C(N)=O)NC1=O
	51 nM	443 nM	> 1000 nM	290 nM	C[C@@H](O)[C@@H]1NC(=O)[C@H](CCCCN)NC(=O)[C@@H](Cc2c[nH]c3ccccc23)NC(=O)[C@H](Cc2ccccc2)NC(=O)[C@H](NC(=O)[C@@H](N)Cc2ccc(Cl)cc2)CSSC[C@@H](C(=O)N[C@@H](Cc2ccc3ccccc3c2)C(N)=O)NC1=O
			> 1000 nM		C[C@@H](O)[C@@H]1NC(=O)[C@H](CCCCN)NC(=O)[C@@H](Cc2c[nH]c3ccccc23)NC(=O)[C@@H](Cc2cccnc2)NC(=O)C(NC(=O)[C@@H](N)Cc2ccc(Cl)cc2)CSSCC(C(=O)N[C@@H](Cc2ccc3ccccc3c2)C(N)=O)NC1=O (stereo in doubt)
